# MPTP block – mitochondrial permeability transition pore inhibitors, primary screen, biochemical, isolated mouse mitochondria, absorbance | Ca2+ swelling absorbance, 30 min | inhibition, % at 10 µM | 360,000 tested, 1.4% active | AID 602449, 2012;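 active means inhibition of 50% or more, scaled per plate between neutral and stimulator controls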;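 further: 0% = DMSO wells given calcium and 100% = 1 mM EGTA wells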
# NR3A LBD binder – binders of NR3A ligand-binding domain, primary screen, biophysical, differential scanning fluorimetry, uHTS; Glutamate receptor ionotropic, NMDA 3A (GRIN3A) ligand-binding domain; NR3A LBD differential scanning fluorimetry, Tm shift; 0% = protein alone, 100% = glycine-bound protein; Tm shift relative to glycine control, % at 25 µM; 340,000 tested, 2.5% active;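 active means melting temperature shift of at least 10% of the positive control shift, at one fixed dose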
# SKN-1 block – suppressors of acrylamide-induced Pgst-4::GFP reporter in worms, primary screen, SKN-1 inhibitor project, whole organism, uHTS, GFP/RFP fluorescence ratio, strain VP596; 360,000 tested, 0.49% active; AID 624304, 2012; inhibition, % at 21.8 µM; C. elegans VP596 Pgst-4::GFP/RFP ratio, 24 h;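 active means interference check ratio from 0.5 to 1.5 plus GFP to RFP signal ratio inhibition reaching or exceeding a fixed threshold, cut at about 30% in these data, passing the limit was not always enough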
# MT1-MMP act inh – blockers of MT1-MMP proenzyme processing, primary screen, HT1080 RFP-PRO-GFP cells, GFP/RFP fluorescence; GFP/RFP ratio change, % at 20 µM; AID 651647, 2012; 360,000 tested, 0.061% active; GFP/RFP ratio fluorescence, overnight; percent of plate control window, DMSO zero;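 active means GFP/RFP ratio change of at least 30% with cell ATP level not reduced by more than half and red fluorescence within 50% of control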
#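 Compound: 20 µM single dose, 1% DMSO / System: HT1080 RFP-PRO-GFP cells / Controls: DMSO and RFP-L50D-GFP cell wells / Read-out basis: GFP/RFP fluorescence ratio / Schedule: overnight compound exposure at 37 °C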
# ADAM10 inh – human ADAM10 inhibitors, primary screen, biochemical, QFRET, HTS | Disintegrin and metalloproteinase domain-containing protein 10 (Homo sapiens), O14672 | recombinant ADAM10, EDANS/DABCYL FRET peptide cleavage, 3 h | inhibition, % at 7 µM | 370,000 tested, 0.62% active | AID 720582, 2013;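 active means inhibition above a per-campaign cutoff equal to the mean of compounds falling between control-based bounds plus 3 SD, cut at about 20% in these data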;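 further: 0% = DMSO wells while the 100% control is not disclosed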
# ADAM17 inh – ADAM17 inhibitors, primary screen, biochemical, QFRET; recombinant ADAM17, EDANS/DABCYL FRET peptide cleavage; 370,000 tested, 0.83% active; AID 720648, 2013; Disintegrin and metalloproteinase domain-containing protein 17 (Homo sapiens), P78536; inhibition, % at 6.95 µM;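 active means inhibition above the mean of compounds lying between control limits plus 3 SD, set per campaign, cut at about 8.5% in these data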;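 further: 0% = DMSO-only wells as the low control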
# Target sequence (P78536 215-824 limits assumed): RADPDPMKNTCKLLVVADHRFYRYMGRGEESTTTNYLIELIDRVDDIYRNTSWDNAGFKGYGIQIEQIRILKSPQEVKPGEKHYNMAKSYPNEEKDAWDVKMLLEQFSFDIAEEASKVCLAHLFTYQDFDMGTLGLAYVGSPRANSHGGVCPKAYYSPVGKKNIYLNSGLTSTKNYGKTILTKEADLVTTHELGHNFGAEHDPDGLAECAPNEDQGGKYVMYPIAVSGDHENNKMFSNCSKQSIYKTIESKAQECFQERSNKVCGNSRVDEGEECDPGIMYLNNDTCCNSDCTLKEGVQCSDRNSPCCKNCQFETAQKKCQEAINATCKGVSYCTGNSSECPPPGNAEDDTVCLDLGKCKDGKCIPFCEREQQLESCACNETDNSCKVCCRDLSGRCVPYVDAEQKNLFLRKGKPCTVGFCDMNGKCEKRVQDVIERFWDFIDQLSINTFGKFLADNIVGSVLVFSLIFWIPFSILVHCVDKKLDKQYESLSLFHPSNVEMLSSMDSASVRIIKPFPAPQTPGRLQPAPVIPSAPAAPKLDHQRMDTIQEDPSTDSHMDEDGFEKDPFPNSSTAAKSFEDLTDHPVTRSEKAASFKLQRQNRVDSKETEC
# MPTP counter – fluorescence retest of MPTP screen hits in isolated mitochondria, single concentration | shares compounds with MPTP block | membrane potential, Rhodamine 123 fluorescence | inhibition, % at 10 µM | 5,000 tested, 78% active | AID 624504, 2012; in the data active means inhibition above about 22%;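 further: 0% = DMSO vehicle and 100% = positive control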
# MPTP swell DR – mitochondrial permeability transition pore inhibitors, dose response, biochemical, absorbance, uHTS hits; shares compounds with MPTP block; isolated mitochondria swelling; IC50, µM; 780 tested, 58% active; AID 651561, 2012; in the data active means IC50 below about 20 µM
# MPTP cs DR – fluorescent counter-screen in isolated mitochondria, dose response, counter-screen for MPTP inhibitor project, biochemical, fluorescence, uHTS hits; shares compounds with MPTP block; isolated mitochondria counterscreen, fluorescence read-out; IC50, µM; 780 tested, 49% active; AID 651564, 2012; in the data active means IC50 below about 80 µM
# MT1-MMP act val – MT1-MMP activation inhibitors, hit retest, confirmation, single concentration, fluorescence, HT1080 RFP-PRO-GFP cells; shares compounds with MT1-MMP act inh; GFP and RFP fluorescence ratio, overnight; inhibition, % at 20 µM; 200 tested, 10% active;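 active means inhibition of at least 50% in the primary cell screen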
# ADAM10 confirm – human ADAM10 inhibitors, confirmation, biochemical, QFRET, triplicate; shares compounds with ADAM10 inh; inhibition, % at 6.95 µM; 2,100 tested, 1% active; AID 743208, 2013; ADAM10 QFRET peptide cleavage, EDANS fluorescence;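 active means inhibition above about 20% chosen separately for each screening run, limit read from the data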;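 further: 0% = DMSO wells and 100% = marimastat wells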
# ADAM17 ctr – ADAM17 inhibitors, counter-screen for ADAM10 exosite inhibitor project, biochemical, QFRET, high throughput. shares compounds with ADAM10 inh. ADAM17 QFRET peptide cleavage, EDANS fluorescence. inhibition, % at 6.95 µM. 2,100 tested, 0.5% active. AID 743214, 2013;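 active means mean triplicate inhibition above the solvent-only control wells' mean plus 3 SD, cut at about 12% in these data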;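 further: 0% = DMSO wells and 100% = marimastat wells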
# ADAM10 counter – ADAM10 inhibitors, counter-screen for ADAM17 exosite inhibitor project, biochemical, FRET, human ADAM10; shares compounds with ADAM17 inh; 2,900 tested, 47% active; inhibition, % at 6.95 µM; recombinant ADAM10, EDANS/DABCYL FRET peptide cleavage, 3 h;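 active means mean inhibition over the triplicate runs exceeds the activity threshold set in the earlier primary screen, cut at about 20% in these data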;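 further: 0% = DMSO wells and 100% = marimastat wells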
# ADAM17 confirm – ADAM17 inhibitors, hit retest, confirmation, biochemical, QFRET peptide cleavage; shares compounds with ADAM17 inh; recombinant ADAM17, EDANS/DABCYL QFRET peptide cleavage; inhibition, % at 6.95 µM; 2,900 tested, 65% active; AID 743257, 2014;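 active means mean inhibition across replicates above the hit cutoff set in the primary screen, cut at about 8.5% in these data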;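 further: 0% = DMSO wells and 100% = marimastat wells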
# An asterisk follows results filed as active; i = inactive; x = no result given. Rows were chosen to be rich in hits. Some 4.7% of all compounds tested hit in one or more screens of this group.
SMILES,MPTP block,NR3A LBD binder,SKN-1 block,MT1-MMP act inh,ADAM10 inh,ADAM17 inh,MPTP counter,ADAM10 confirm,ADAM17 ctr,ADAM10 counter,ADAM17 confirm,others
FC(F)(F)c1cccc(NC(=S)NCC2COc3ccccc3O2)c1 (configuration not stated),80.8*,22.9*,-11.7,1.6,28.4*,9.2*,80.8*,10.5,3.0,43.6*,18.1*,
COC(=O)CN1C(=S)N(c2ccc(F)cc2)C(=O)C1CC(=O)Nc1ccc(F)cc1 (configuration not stated),1.7,4.7,-16.1,8.1,1.3,-4.0,x,x,x,x,x,
O=S(=O)(Nc1cccc(C(F)(F)F)c1)c1cnc[nH]1,-4.3,0.9,-2.0,15.3,12.9,-0.9,x,x,x,x,x,
CC(C)NS(=O)(=O)c1ccc(OCC(=O)Nc2ccc(F)cc2)cc1,-1.5,5.7,-4.0,1.2,-3.9,-3.4,x,x,x,x,x,
COc1ccc(-c2cn(Cc3cccc(OC)c3)nn2)cc1,-0.2,-0.4,-10.2,3.3,-2.5,-4.3,x,x,x,x,x,
Cc1cc(C(=O)OC(C(=O)Nc2cccc(C(F)(F)F)c2)c2ccccc2)c(C)o1 (configuration not stated),67.5*,13.1*,12.9,-4.3,30.1*,15.9*,73.1*,7.3,2.5,38.2*,24.5*,
CCc1cccc(OCCn2nc(C(=O)O)c3ccccc3c2=O)c1,-1.0,1.2,-4.4,5.0,-1.3,-2.4,x,x,x,x,x,
CCSc1nsc(NC(=O)Nc2cccc(OC)c2)n1,84.1*,15.6*,12.2,-8.5,10.3,10.8*,85.4*,x,x,15.3,14.1*,
CCOC(=O)c1c(-c2ccccc2)csc1NC(=O)CSc1nc(N)cc(N)n1,80.0*,-0.2,6.1,-8.4,25.6*,13.4*,42.7*,5.1,1.4,11.4,9.8*,
CC1(C(=O)OCC(=O)NNC(=O)COc2ccc(Cl)cc2)CC1(Cl)Cl (configuration not stated),-1.6,2.5,0.6,5.4,-0.1,-1.3,x,x,x,x,x,
COc1ccc(CNC(=O)C2CCCN2C(=O)NCc2ccccc2)cc1 (configuration not stated),0.0,0.5,-10.8,-8.1,4.7,-2.0,x,x,x,x,x,
CCCC(=O)NC(NC(=S)Nc1ccc(S(N)(=O)=O)cc1)C(Cl)(Cl)Cl (configuration not stated),0.5,-22.1,-4.6,4.5,-0.3,0.0,x,x,x,x,x,
CCN(C(=O)c1ccc(C(C)(C)C)cc1)c1nnc(Cn2nnc3ccccc32)s1,105.3*,-0.6,18.8,-0.3,12.3,9.3*,92.1*,x,x,17.7,9.5*,
COc1cc(C(=O)N2CCC(N3CCCCCC3)CC2)cc(OC)c1OC,-1.2,0.3,6.7,4.5,4.7,0.6,x,x,x,x,x,
CC1=C(C(=O)Nc2ccc([N+](=O)[O-])cc2)C(c2cccc(C(F)(F)F)c2)NC(=S)N1c1ccccc1 (configuration not stated),75.4*,9.6,2.3,-2.3,34.5*,17.7*,89.5*,6.3,2.2,59.2*,31.7*,
N#CC1=C(N)NC(SCC(=O)c2ccc(Br)cc2)=C(C#N)C12CCCCC2,90.0*,16.5*,-4.0,5.2,21.8*,12.6*,80.4*,5.3,0.7,41.7*,18.6*,
CCCc1ccc(C(C)NC(=S)NCc2ccc(F)cc2)cc1 (configuration not stated),64.0*,9.1,-5.4,-0.2,12.4,9.1*,91.4*,x,x,34.4*,17.0*,
Cc1onc(-c2c(F)cccc2Cl)c1C(=O)Nc1cc(S(=O)(=O)N2CCCCC2)ccc1O,84.5*,16.2*,-6.1,14.2,27.2*,11.7*,83.7*,2.9,1.0,40.0*,17.8*,
CN1/C(=C/C=C/c2n(C)c3cc([N+](=O)[O-])c([N+](=O)[O-])cc3[n+]2C)C(C)(C)c2ccccc21,80.8*,x,57.2*,96.6*,-5.5,9.9*,-9.3,x,x,0.6,7.4,MPTP swell DR=i;MPTP cs DR=<2.5*;MT1-MMP act val=94.3*
O=C(/C=C/c1cccc([N+](=O)[O-])c1)NCCSCc1cccc(Cl)c1,63.3*,2.5,5.0,4.2,18.9,12.6*,56.0*,x,x,21.8*,12.1*,
CCN(c1ccccc1)S(=O)(=O)c1cc(C(=O)Nc2ccc(Br)cc2)ccc1F,96.7*,9.7,7.7,0.0,24.1*,12.1*,88.8*,7.7,3.0,25.7*,12.9*,
FC(F)(F)c1cccc(NC(=S)NNC(=S)NCc2ccccc2)c1,79.4*,8.7,12.6,9.8,20.2*,11.6*,71.8*,5.8,2.8,31.4*,19.3*,
Cc1cc(C)n2c(SCc3ccc(Br)cc3)nnc2n1,4.3,-2.2,5.8,0.8,3.1,0.8,x,x,x,x,x,

# Source: PubChem
